Measured values: ChEMBL document CHEMBL3046880, “Syntheses and herbicidal activities of novel triazolinone derivatives” (J Agric Food Chem, 2008)

What was measured:
Assay type in all cases: functional
Setaria viridis = experiment: Herbicidal activity against Setaria viridis (green foxtail) assessed as growth inhibition at 150 g of active ingredient/ha administered using post-emergence treatment measured 15 days post treatment protocol under greenhouse conditions
Summary of the method: (§1)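 Test agents were formulated as 100 g/L emulsified concentrates (DMF solvent, TW-80 emulsifier), diluted with water and sprayed postemergence on pot-grown weeds. Seeds were sown 1-3 cm deep in clay soil (pH 6.5, 1.6% organic matter, 37.3% clay, CEC […]) and grown at 15–30 °C in a greenhouse. Dicots were treated at the two-leaf stage. Untreated and DMF-treated plants served as controls. Activity was scored visually 15 days after treatment.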

Brassica juncea = experiment: Herbicidal activity against Brassica juncea assessed as growth inhibition at 150 g of active ingredient/ha administered using post-emergence treatment measured 15 days post treatment protocol under greenhouse conditions; summary of the method: as §1
Amaranthus retroflexus = experiment: Herbicidal activity against Amaranthus retroflexus assessed as growth inhibition at 150 g of active ingredient/ha administered using post-emergence treatment measured 15 days post treatment protocol under greenhouse conditions; summary of the method: as §1
Echinochloa crus-galli = experiment: Herbicidal activity against Echinochloa crus-galli (barnyard grass) assessed as growth inhibition at 150 g of active ingredient/ha administered using post-emergence treatment measured 15 days post treatment protocol under greenhouse conditions; summary of the method: as §1
Chenopodium album = experiment: Herbicidal activity against Chenopodium album assessed as growth inhibition at 150 g of active ingredient/ha administered using post-emergence treatment measured 15 days post treatment protocol under greenhouse conditions; summary of the method: as §1
Digitaria sanguinalis = experiment: Herbicidal activity against Digitaria sanguinalis (hairy crabgrass) assessed as growth inhibition at 150 g of active ingredient/ha administered using post-emergence treatment measured 15 days post treatment protocol under greenhouse conditions; summary of the method: as §1

Compound	growth inhibition (GI) (Setaria viridis)	growth inhibition (GI) (Brassica juncea)	growth inhibition (GI) (Amaranthus retroflexus)	growth inhibition (GI) (Echinochloa crus-galli)	growth inhibition (GI) (Chenopodium album)	growth inhibition (GI) (Digitaria sanguinalis)
Cc1nn(-c2cc(N3C(=O)C4=C(CCCC4)C3=O)c(F)cc2Br)c(=O)n1C(F)F	<50%	50%	50%	<50%	<50%	<50%
Cc1nn(-c2cc(NC(=O)Nc3ccccc3)c(Cl)cc2Cl)c(=O)n1C(F)F	<50%	<50%	<50%	<50%	<50%	<50%
Cc1nn(-c2cc(N3C(=O)C4CCCCC4C3=O)c(Cl)cc2Cl)c(=O)n1C(F)F (stereo not given)	<50%	<50%	100%	<50%	>80%	<50%
Cc1nn(-c2cc(NC(=O)Nc3ccccc3)c(Br)cc2F)c(=O)n1C(F)F	<50%	<50%	<50%	<50%	<50%	<50%
Cc1nn(-c2cc(NC(=O)Nc3ccc(Cl)cc3)c(Br)cc2F)c(=O)n1C(F)F	<50%	<50%	<50%	<50%	<50%	<50%
Cc1nn(-c2cc(NC(=O)Nc3ccccc3)ccc2Cl)c(=O)n1C(F)F	<50%	<50%	<50%	<50%	<50%	<50%
Cc1nn(-c2cc(N3C(=O)C4CCCCC4C3=O)c(Br)cc2F)c(=O)n1C(F)F (stereo not given)	50%	50%	100%	50%	100%	50%
Cc1nn(-c2cc(N3C(=O)c4ccccc4C3=O)c(Cl)cc2Cl)c(=O)n1C(F)F	50%	<50%	100%	50%	100%	50%
Cc1nn(-c2cc(NC(=O)Nc3ccc(Cl)cc3)c(F)cc2Br)c(=O)n1C(F)F	<50%	<50%	<50%	<50%	<50%	<50%
Cc1nn(-c2cc(N3C(=O)C4=C(CCCC4)C3=O)c(Br)cc2F)c(=O)n1C(F)F	50%	<50%	100%	50%	100%	50%
Cc1nn(-c2cc(NC(=O)Nc3ccc(Cl)cc3)ccc2Cl)c(=O)n1C(F)F	<50%	<50%	<50%	<50%	<50%	<50%
Cc1nn(-c2cc(N3C(=O)C4=C(CCCC4)C3=O)c(Cl)cc2Cl)c(=O)n1C(F)F	50%	<50%	100%	50%	100%	50%
Cc1nn(-c2cc(N3C(=O)c4ccccc4C3=O)c(F)cc2Br)c(=O)n1C(F)F	<50%	<50%	<50%	<50%	<50%	<50%
Cc1nn(-c2cc(N3C(=O)C4=C(CCCC4)C3=O)ccc2Cl)c(=O)n1C(F)F	<50%	<50%	<50%	<50%	<50%	<50%
Cc1nn(-c2cc(NC(=O)Nc3ccccc3)c(F)cc2Br)c(=O)n1C(F)F	<50%	<50%	<50%	<50%	<50%	<50%
Cc1nn(-c2cc(NC(=O)Nc3ccc(Cl)cc3)c(Cl)cc2Cl)c(=O)n1C(F)F	<50%	<50%	<50%	<50%	<50%	<50%
Cc1nn(-c2cc(N3C(=O)C4CCCCC4C3=O)c(F)cc2Br)c(=O)n1C(F)F (stereo not given)	<50%	50%	<50%	<50%	50%	<50%
Cc1nn(-c2cc(N3C(=O)C4CCCCC4C3=O)ccc2Cl)c(=O)n1C(F)F (stereo not given)	<50%	<50%	<50%	<50%	<50%	<50%
Cc1nn(-c2cc(N3C(=O)c4ccccc4C3=O)c(Br)cc2F)c(=O)n1C(F)F	>80%	>80%	100%	50%	>80%	>80%
Cc1nn(-c2cc(N3C(=O)c4ccccc4C3=O)ccc2Cl)c(=O)n1C(F)F	<50%	<50%	<50%	<50%	<50%	<50%
